Experiments:
[1] = Inhibition of biotinylated PEX5-derived ALSENWAQEFLA binding to Trypanosoma brucei N-terminal His-tagged PEX14 (21 to 84 residues) expressed in Escherichia coli BL21 by Alphascreen assay
How it was run: (§1)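 His-tagged PEX14 (21-84) at 3 nM with 10 nM biotinylated peptide in PBS containing 5 mg/mL BSA and 0.01% Tween-80; 5 µg/mL streptavidin donor and nickel chelate acceptor beads; 5% DMSO held constant.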

[2] = Inhibition of biotinylated PEX5-derived ALSENWAQEFLA binding to Trypanosoma cruzi N-terminal His-tagged PEX14 (21 to 84 residues) expressed in Escherichia coli BL21 by Alphascreen assay; how it was run: as §1
[3] = molecular target: Peroxisomal membrane protein PEX14 (Homo sapiens, UniProt O75381); assay: Inhibition of biotinylated PEX5-derived ALSENWAQEFLA binding to human N-terminal His-tagged PEX14 (21 to 84 residues) expressed in Escherichia coli BL21 by Alphascreen assay; how it was run: as §1
Peroxisomal membrane protein PEX14, sequence (O75381 whole entry, stated change not applied, the tested form may be a part): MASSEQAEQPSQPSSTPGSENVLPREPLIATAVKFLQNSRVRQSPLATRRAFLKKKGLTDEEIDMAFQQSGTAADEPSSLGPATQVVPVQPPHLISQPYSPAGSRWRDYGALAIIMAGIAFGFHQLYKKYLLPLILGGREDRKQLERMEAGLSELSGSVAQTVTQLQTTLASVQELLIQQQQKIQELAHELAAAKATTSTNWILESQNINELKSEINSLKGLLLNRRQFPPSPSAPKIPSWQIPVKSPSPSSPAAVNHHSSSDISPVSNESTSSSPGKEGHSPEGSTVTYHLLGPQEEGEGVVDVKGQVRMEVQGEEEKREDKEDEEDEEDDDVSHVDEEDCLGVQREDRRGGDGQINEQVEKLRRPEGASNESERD

[4] = system: Trypanosoma brucei brucei; assay: Antitrypanosomal activity against bloodstream form of Trypanosoma brucei brucei Lister 427 after 66 hrs by Resazurin dye-based fluorescence assay; type: functional, organism-based; settings: Lister 427, 66 h
HepG2 = assay: Cytotoxicity against human HepG2 cells assessed as reduction in cell viability measured after 66 hrs by resazurin dye based fluorescence assay; settings: HepG2, 66 h
[5] = Selectivity index, ratio of EC50 for human HepG2 cells to EC50 for antitrypanosomal activity against bloodstream form of Trypanosoma brucei brucei Lister 427

EC50 [3] [µM] | EC50 [4] [µM] | Compound | EC50 [1] [µM] | EC50 [2] [µM] | EC50 (HepG2) [µM] | selectivity ratio [5]
> 1000 | 5.61 | COc1ccc(CN2CCc3nn4c(c3C2)CN(Cc2cccc3ccccc23)C4=O)c2ccccc12 | 103 | 448 | > 50 | > 8.9
> 1000 | 6.42 | COc1ccc(CN2CCc3nn4c(c3C2)C(=O)N(Cc2cccc3ccccc23)CC4)c2ccccc12 | 49.2 | 463 | > 50 | > 7.8
166 | 3.58 | COc1ccc(CN2CCc3c(c(C(=O)NCc4cccc5ccccc45)nn3CCN3CCOCC3)C2)c2ccccc12 | 88.1 | 162 | 42 | 11.7
